Active and inactive are the calls of the source. The calls are words filed in the database; no cut-off is given here.
What was measured:
[1] = biological target: Tankyrase 1/2 (Homo sapiens) (UniProt Q9H2K2+O95271); assay: Inhibition of TNKS1/2 in HEK293 cells assessed as inhibition of Wnt/[…] pathway at 10 uM after 24 hrs by luciferase reporter gene assay; type: cell-based
Summary of the method: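 ST-Luc/Ren HEK293 cells (stable SuperTOP-Flash, 7× TCF sites) were seeded at 40,000 per well on poly-L-lysine. After 24 h, cells got compound for 24 h in 50% Wnt3a-conditioned medium from L Wnt3a cells. Lysates were read for firefly and Renilla luciferase by dual-luciferase luminescence.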

[2] = Half life in human liver microsomes; type: ADME, Microsome
Tankyrase 1/2 = biological target: T1, Tankyrase 1/2 (Homo sapiens, UniProt Q9H2K2+O95271); assay: Inhibition of TNKS1/2 in HEK293 cells assessed as inhibition of Wnt/beta-catenin pathway after 24 hrs by luciferase reporter gene assay; type: cell-based
T1 sequence (Q9H2K2 whole entry): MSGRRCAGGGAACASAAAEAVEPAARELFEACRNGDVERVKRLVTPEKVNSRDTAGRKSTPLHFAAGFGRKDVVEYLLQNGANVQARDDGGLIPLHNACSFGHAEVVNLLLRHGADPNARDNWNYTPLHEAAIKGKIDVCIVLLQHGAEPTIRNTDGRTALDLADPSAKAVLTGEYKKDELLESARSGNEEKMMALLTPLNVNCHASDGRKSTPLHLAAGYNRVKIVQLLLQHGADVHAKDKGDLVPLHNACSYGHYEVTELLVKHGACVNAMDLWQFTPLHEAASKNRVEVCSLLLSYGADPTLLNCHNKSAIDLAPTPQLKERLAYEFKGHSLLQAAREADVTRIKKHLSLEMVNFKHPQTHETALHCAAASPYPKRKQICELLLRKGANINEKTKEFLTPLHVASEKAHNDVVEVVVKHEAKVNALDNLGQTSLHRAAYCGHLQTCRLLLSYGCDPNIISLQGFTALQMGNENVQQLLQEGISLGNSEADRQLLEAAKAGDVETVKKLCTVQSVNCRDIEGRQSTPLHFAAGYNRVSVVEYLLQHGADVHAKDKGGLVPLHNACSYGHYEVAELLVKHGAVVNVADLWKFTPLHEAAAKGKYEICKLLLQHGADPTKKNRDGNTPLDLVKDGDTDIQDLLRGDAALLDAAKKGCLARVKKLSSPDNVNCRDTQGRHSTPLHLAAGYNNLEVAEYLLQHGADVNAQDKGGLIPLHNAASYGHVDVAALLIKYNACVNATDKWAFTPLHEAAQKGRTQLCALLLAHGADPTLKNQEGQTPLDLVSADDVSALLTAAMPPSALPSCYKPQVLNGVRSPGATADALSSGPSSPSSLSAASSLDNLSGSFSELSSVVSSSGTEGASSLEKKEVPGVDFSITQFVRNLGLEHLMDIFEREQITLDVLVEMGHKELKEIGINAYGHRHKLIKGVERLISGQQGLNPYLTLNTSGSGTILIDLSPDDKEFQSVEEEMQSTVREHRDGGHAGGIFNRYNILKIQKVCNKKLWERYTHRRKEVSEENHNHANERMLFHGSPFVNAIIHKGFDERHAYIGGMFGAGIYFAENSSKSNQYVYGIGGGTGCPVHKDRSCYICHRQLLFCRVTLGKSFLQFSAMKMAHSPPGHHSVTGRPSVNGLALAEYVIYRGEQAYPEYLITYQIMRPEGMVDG
T1 sequence (O95271 whole entry): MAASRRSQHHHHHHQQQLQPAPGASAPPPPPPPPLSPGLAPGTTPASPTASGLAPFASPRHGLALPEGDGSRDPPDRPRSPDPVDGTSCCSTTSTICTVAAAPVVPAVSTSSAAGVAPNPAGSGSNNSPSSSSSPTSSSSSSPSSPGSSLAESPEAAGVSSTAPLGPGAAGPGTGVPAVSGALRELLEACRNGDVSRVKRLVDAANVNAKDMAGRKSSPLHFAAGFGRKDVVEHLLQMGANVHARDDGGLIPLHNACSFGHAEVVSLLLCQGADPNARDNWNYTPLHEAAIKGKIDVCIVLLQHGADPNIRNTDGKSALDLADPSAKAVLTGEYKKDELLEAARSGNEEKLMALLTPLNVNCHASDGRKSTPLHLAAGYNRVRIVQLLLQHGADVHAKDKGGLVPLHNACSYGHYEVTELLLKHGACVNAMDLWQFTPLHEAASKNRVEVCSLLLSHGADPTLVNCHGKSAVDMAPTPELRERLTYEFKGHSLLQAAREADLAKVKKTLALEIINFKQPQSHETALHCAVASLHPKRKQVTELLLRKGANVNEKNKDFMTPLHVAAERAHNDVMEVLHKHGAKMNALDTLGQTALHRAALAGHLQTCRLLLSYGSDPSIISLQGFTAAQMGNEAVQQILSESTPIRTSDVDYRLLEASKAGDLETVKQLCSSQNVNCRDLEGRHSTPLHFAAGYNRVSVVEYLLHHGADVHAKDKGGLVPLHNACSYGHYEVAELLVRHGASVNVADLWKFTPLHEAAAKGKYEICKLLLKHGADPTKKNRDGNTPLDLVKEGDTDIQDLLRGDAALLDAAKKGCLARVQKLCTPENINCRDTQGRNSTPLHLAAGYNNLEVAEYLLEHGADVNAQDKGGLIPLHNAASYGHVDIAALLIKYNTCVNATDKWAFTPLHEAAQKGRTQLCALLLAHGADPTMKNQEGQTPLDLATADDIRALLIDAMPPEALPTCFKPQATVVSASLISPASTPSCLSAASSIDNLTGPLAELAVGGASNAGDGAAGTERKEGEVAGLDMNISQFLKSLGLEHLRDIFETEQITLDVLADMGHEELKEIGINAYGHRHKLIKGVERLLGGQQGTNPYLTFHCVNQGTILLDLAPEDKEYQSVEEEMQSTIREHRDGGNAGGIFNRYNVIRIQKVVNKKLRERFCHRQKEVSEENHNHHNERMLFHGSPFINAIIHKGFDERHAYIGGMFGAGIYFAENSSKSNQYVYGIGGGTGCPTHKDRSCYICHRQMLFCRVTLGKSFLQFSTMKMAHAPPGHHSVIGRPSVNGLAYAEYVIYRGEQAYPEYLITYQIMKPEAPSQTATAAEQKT

[3] = biological target: T2, Poly [ADP-ribose] polymerase tankyrase-2 (Homo sapiens, UniProt Q9H2K2); assay: Inhibition of TNKS2 (unknown origin) by NAD+-dependent autopoly(ADP ribosyl)lation assay
T2 sequence (Q9H2K2 whole entry): T1 sequence (Q9H2K2 whole entry)

half-life [2] [min] | IC50 (Tankyrase 1/2) [µM] | SMILES | also measured
37 | – | COc1cc(-c2nnc(/C=C/c3nnc(-c4ccc(S(C)(=O)=O)cn4)n3-c3ccccc3Cl)o2)ccn1 | –
– | 3.92 | NCCCOCCCOc1cccc(-c2noc(CSc3nnc(-c4ccncc4)n3-c3ccccc3Cl)n2)c1 | –
– | 4.5 | Cc1nnc(SCc2nnc(-c3ccc(Cl)cc3)o2)n1-c1ccccc1Cl | –
7 | – | Cc1ccc(-c2nnc(CCc3nnc(-c4ccncc4)n3-c3ccccc3Cl)o2)cc1 | –
2.4 | – | N#Cc1ccc(-c2nnc(CSc3nnc(-c4ccncc4)n3-c3ccccc3Cl)o2)cc1 | –

Further lines, the compound ahead of its results:

SMILES | half-life [2] [min] | IC50 (Tankyrase 1/2) [µM] | also measured
N#Cc1ccc(-c2nnc(CSc3nnc(-c4ccncc4)n3-c3ccncc3Cl)o2)cc1 | – | – | inhibition [1]: inactive
Cc1cc2nc(CSc3nnc(-c4ccncc4)n3-c3ccccc3Cl)cc(=O)n2cc1C | 7 | – | –
COc1ccc(-n2c(NCc3nc(-c4ccc(C)cc4)no3)nnc2-c2ccncc2)cc1 | 6.5 | > 10 | IC50 [3]: > 10 µM
COc1ccc(-n2c(OCc3nc(-c4ccc(C)cc4)no3)nnc2-c2ccncc2)cc1 | – | > 10 | IC50 [3]: > 10 µM
COc1ccc(-n2c(SCc3nc(-c4ccc(C)cc4)no3)nnc2-c2ccncc2)cc1 | 3 | 1.01 | IC50 [3]: 0.46 µM
Oc1cc(-c2nnc(/C=C/c3nnc(-c4ccc(F)cc4)n3-c3ccccc3Cl)o2)ccn1 | 128 | – | –
Cc1ccc(-c2noc(CSc3ncc(-c4ccncc4)n3-c3ccccc3C)n2)cc1 | – | > 10 | –
CS(=O)(=O)c1ccc(-c2nnc(SCc3nnc(-c4ccc(Cl)cc4)o3)n2-c2ccccc2Cl)nc1 | 4 | – | –

From ChEMBL document CHEMBL2321812 (J Med Chem, 2013)
